Source: PubChem BioAssay
TAAR1 ag = human TAAR1 agonists, primary screen, Fluo-8 calcium fluorescence, CHO RD-HGA16 cells; actives 0.99% (n = 360,000); activation, % at 3 µM; vehicle wells 0%, saturating PEA agonist 100%; AID 624467, 2012;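 active = activation above the mean activation of all test compounds in the run plus 3 SD, cut at about 38% in these data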
Target sequence (Q96RJ0 whole entry, looked up): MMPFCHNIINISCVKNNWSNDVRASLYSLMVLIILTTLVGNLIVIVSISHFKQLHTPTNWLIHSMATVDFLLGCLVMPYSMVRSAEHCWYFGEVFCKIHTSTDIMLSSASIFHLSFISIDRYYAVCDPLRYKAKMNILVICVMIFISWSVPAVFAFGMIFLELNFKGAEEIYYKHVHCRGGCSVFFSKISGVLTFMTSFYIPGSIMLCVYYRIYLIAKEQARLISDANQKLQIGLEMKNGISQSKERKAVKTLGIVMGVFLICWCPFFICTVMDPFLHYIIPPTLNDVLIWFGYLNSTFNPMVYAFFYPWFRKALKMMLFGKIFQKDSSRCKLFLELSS
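Repeats: no replicates (n 1) | Material: CHO-derived RD-HGA16 cells with stable Gα16 and human TAAR1 | Technique: Kinetic Fluo-8 calcium fluorescence | Schedule: 17-24 h seeding, 75 min 37 °C dye, 30 min RT | Evaluation: % activation from peak over basal fluorescence ratio, DMSO-to-PEA scaled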
OXTR potentiator = human OXTR potentiators, primary screen, fluorescence, CHO-OTR cells, Fluo-8 calcium; actives 0.061% (n = 320,000); activation, % at 3 µM; Oxytocin receptor (Homo sapiens), P30559; Fluo-8 calcium fluorescence, potentiator mode; 0% = oxytocin EC15, 100% = EC100;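 active = activation above that plate's cutoff, the mean activation of tested compounds plus 3 SD, cut at about 6.6% in these data, passing the limit was not always enough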
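Material: CHO-OTR cells, human receptor; compound dosing: single dose, 3.0 µM nominal final compound concentration; schedule: 6 min compound pre-incubation at room temperature, 100 s kinetic read; measured by: kinetic Fluo-8 calcium fluorescence; read-out basis: % activation vs EC15 and EC100 oxytocin; controls: EC15 oxytocin alone as 0%, 75 nM oxytocin as 100%; replicates: singlicate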
V1R ag counter = agonists of human V1a receptor, primary screen, counter-screen for OXTR agonist project, fluorescence, CHO-V1R cells. AID 2797, 2010. Vasopressin V1a receptor (Homo sapiens), P37288. Fluo-8 calcium fluorescence, agonist mode; 0% DMSO, 100% 3 nM vasopressin. actives 0.25% (n = 320,000). activation, % at 3 µM;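 active = activation above the mean activation of all tested compounds plus 3 SD, per screening run, cut at about 20% in these data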;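 note: signal is peak over basal fluorescence ratio across a 100 second FLIPR read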
Target sequence (P37288 whole entry, looked up): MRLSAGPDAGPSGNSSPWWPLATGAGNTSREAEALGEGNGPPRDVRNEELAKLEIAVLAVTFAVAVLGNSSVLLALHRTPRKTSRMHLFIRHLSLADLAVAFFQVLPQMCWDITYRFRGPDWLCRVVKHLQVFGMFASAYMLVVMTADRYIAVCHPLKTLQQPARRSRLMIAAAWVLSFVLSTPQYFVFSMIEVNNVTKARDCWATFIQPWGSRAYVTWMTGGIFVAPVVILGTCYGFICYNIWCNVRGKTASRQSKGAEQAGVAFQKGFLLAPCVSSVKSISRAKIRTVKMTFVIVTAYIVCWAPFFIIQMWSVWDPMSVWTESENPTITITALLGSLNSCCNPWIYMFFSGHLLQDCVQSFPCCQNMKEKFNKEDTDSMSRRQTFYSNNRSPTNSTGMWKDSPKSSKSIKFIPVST
OXTR agonist = human OXTR agonists, primary screen, fluorescence, CHO-OTR cells, Fluo-8 calcium; activation, % at 3 µM; Fluo-8 calcium fluorescence; normalized: DMSO 0%, oxytocin 100%; actives 0.32% (n = 320,000); AID 2435, 2010;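 active = activation above the mean of all tested compounds plus 3 SD, cutoff set per screening run, cut at about 20% in these data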;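 note: peak over basal fluorescence ratio from a 100 s FLIPR kinetic read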
TAAR1 antag = human TAAR1 antagonists, primary screen, Fluo-8 calcium fluorescence, CHO RD-HGA16 cells | antagonist | inhibition, % at 3 µM | actives 1.5% (n = 360,000);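 active = inhibition above a per-plate cutoff, the mean inhibition of test compounds on that plate plus 3 SD, cut at about 49% in these data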
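Test system – hTAAR1-expressing CHO RD-HGA16 cells, Gα16-coupled · Reagent – β-PEA at EC80 concentration, post-compound challenge · Compound dosing – 3 µM, single point · Timing – 140 s kinetic read after compound, 140 s after agonist · Detection – Fluo-8 intracellular calcium dye fluorescence, real-time kinetic reads · Control set – DMSO and EC80 PEA controls · Repeats – n of 1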
TAAR1 ag conf = human TAAR1 agonists, retest of hits, confirmation, Fluo-8 calcium fluorescence, CHO RD-HGA16 cells; shares compounds with TAAR1 ag; scaled: DMSO 0%, maximal phenethylamine 100%; activation, % at 3 µM; actives 82% (n = 2,400); AID 651783, 2012;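 active = activation above a cutoff set at the run's mean compound activation plus 3 SD, cut at about 39% in these data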
Ga16 ag counter = nonselective calcium mobilization agonists, CHO-Ga16 cells, counter-screen for hTAAR1 agonist project, cell-based, fluorescence, CHO-Ga16 parental line; shares compounds with TAAR1 ag; actives 50% (n = 2,400); Fluo-8 calcium fluorescence; normalized to maximal ATP response, DMSO zero; AID 651787, 2012; activation, % at 3 µM;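 active = activation above the run cutoff, the mean activation over all tested wells plus 3 SD, cut at about 12% in these data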
TAAR1 desensitize = TAAR1 desensitization by agonist hits, confirmation, counter-screen for TAAR1 agonist project, cell-based, fluorescence, tachyphylaxis; shares compounds with TAAR1 ag; CHO RD-HGA16 hTAAR1, Fluo-8 calcium, beta-PEA response inhibition; inhibition, % at 3 µM; actives 46% (n = 2,400); AID 651951, 2012;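 active = inhibition above the run cutoff, the mean inhibition of all test compounds plus 3 SD, cut at about 49% in these data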;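 note: beta-PEA stimulus applied at its EC80; loss of beta-PEA calcium signal after compound pretreatment read as receptor desensitization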
Ga16 antag count = inhibition of ATP-evoked calcium response in CHO-Ga16 cells, counter-screen for TAAR1 agonist project, cell-based, fluorescence. CHO-Ga16 ATP-induced calcium, Fluo-8 fluorescence. actives 39% (n = 2,400). shares compounds with TAAR1 ag. inhibition, % at 3 µM;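 active = inhibition above the plate's mean compound inhibition plus 3 SD, computed per plate, cut at about 22% in these data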
Numbers stand for hits; i = inactive; nt = no result shown. An excerpt weighted towards active compounds, which were near 2.3% of everything screened.

SMILES	TAAR1 ag	OXTR potentiator	V1R ag counter	OXTR agonist	TAAR1 antag	TAAR1 ag conf	Ga16 ag counter	TAAR1 desensitize	Ga16 antag count
COc1ccc(CC(=O)OCC(=O)NCc2ccccc2Cl)cc1OC	i	i	i	i	i	nt	nt	nt	nt
COc1ccc(N2CCN(C(=O)c3ccc(-c4nc5ccccc5s4)o3)CC2)cc1	i	i	i	i	i	nt	nt	nt	nt
CC(C)CC(NC(=O)C(CC(C)C)NC(=O)OC(C)(C)C)C(=O)O (stereo unspecified)	i	i	i	i	i	nt	nt	nt	nt
Cc1noc(C)c1-c1ccc(C(=O)NCc2ccc(Cl)cc2)c2occc12	i	nt	nt	nt	i	nt	nt	nt	nt
O=[N+]([O-])c1ccc(NC(=S)N2CCc3ccccc3C2)cc1	60.5	i	i	i	i	80.8	i	63.3	21.7
Cc1ccc(OCC(=O)Nc2ccc(NC(=O)c3ccccc3)c(C)c2)cc1	44	nt	nt	nt	i	52	21	63	i
CC1(c2ccc(Cl)cc2)NC(=O)N(CC(=O)N2CCc3ccccc32)C1=O (stereo unspecified)	96.9	i	27.9	40.1	72.7	114.0	74.2	77.0	55.1
COc1cc(/C=C(\C#N)C(=O)NCCc2ccccc2)cc(OC)c1O	i	i	i	i	i	nt	nt	nt	nt
COc1cc(NC(=S)N2CCc3ccccc3C2)cc(OC)c1	49.4	i	i	i	i	61.9	i	i	i
OCCNc1nc(Nc2ccccc2)nc2ccccc12	96.6	i	i	i	92.1	88.8	i	97.9	i
COc1ccccc1CCC(=O)N1CCN(S(=O)(=O)c2cc(C(F)(F)F)ccc2Cl)CC1	i	i	i	i	i	nt	nt	nt	nt
CC(C)(C)NC(=S)NNC(=O)[C@H]1C[C@@H]1c1ccccc1	i	i	i	i	i	nt	nt	nt	nt
Cc1cccc(NC(=O)C(=O)NCc2ccc3c(c2)OCO3)c1C	56.3	i	i	i	i	i	i	i	i
CCN(C(=O)Cc1c(C(=O)O)n(C)c2ccccc12)c1ccc(F)cc1	i	i	i	i	i	nt	nt	nt	nt
NC(Cc1ccccc1)c1csc(Nc2ccc(C(=O)NCCO)cc2)n1 (stereo unspecified)	45	nt	nt	nt	i	76	i	58	i
S=C(SSC(=S)N1CCOCC1)N1CCOCC1	55.9	nt	nt	nt	i	54.2	22.5	i	i
Cc1c(Cl)cccc1Nc1nc(NCCO)c2ccccc2n1	49.5	i	i	i	i	82.8	i	83.7	i
N#C/C(=C\c1ccccn1)c1nc2ccccc2s1	71.7	i	30.6	27.5	75.0	i	29.2	i	52.9
COc1ccccc1NS(=O)(=O)c1ccc(C(=O)N2CCCC(C(F)(F)F)C2)cc1 (stereo unspecified)	i	i	i	i	i	nt	nt	nt	nt
O=C(O)c1ccccc1C(=O)NCCc1ccc(Cl)cc1	60.0	i	i	i	i	60.8	i	i	i
CC(=NCCc1ccccc1)C1=C(O)COC1=O	82.8	i	i	i	i	77.8	i	i	i
CS(=O)(=O)c1ccc(Nc2nc(C(N)Cc3ccccc3)cs2)cc1 (stereo unspecified)	47	nt	nt	nt	i	75	i	i	i
COc1ccc([C@H]2C[C@@H](O)[C@H](n3cc(C4CC4)nn3)CN2C(=O)c2cccs2)cc1	i	nt	nt	nt	i	nt	nt	nt	nt
CCC(=O)NC(=S)NNC(=O)c1ccc(OC)cc1	i	i	i	i	i	nt	nt	nt	nt
O=C(O)C1C2CCC(C2)C1C(=O)NCCc1cccc(Cl)c1 (stereo unspecified)	76	i	i	i	86	88	i	73	i
SMILES	TAAR1 ag	OXTR potentiator	V1R ag counter	OXTR agonist	TAAR1 antag	TAAR1 ag conf	Ga16 ag counter	TAAR1 desensitize	Ga16 antag count
COc1cc(C(=O)NNC(=S)NC(=O)c2ccc(Cl)cc2)cc(OC)c1OC	141.3	i	33.6	37.0	85.5	93.4	83.5	66.6	43.1
CCOC(=O)c1c(C)c(C)n2c1NC(=O)C2	i	nt	nt	nt	i	nt	nt	nt	nt
CS(=O)(=O)Oc1ccc2c(c1)O/C(=C\c1cccnc1)C2=O	i	i	i	i	i	nt	nt	nt	nt
N#C/C(=C\c1coc2ccc(O)cc2c1=O)C(=O)Nc1nc2ccccc2s1	480.0	i	308.1	256.5	104.4	315.5	295.2	101.5	94.7
CC(C)(C)C1=NN(c2ccc([N+](=O)[O-])cc2)C(c2ccccc2)C1 (stereo unspecified)	61.9	i	i	i	i	i	i	i	i
CC(NC(=O)CN1CCCC1)c1ccccc1 (stereo unspecified)	i	i	i	i	i	nt	nt	nt	nt
CNc1nc(Nc2ccc(Br)cc2)nc(N)c1[N+](=O)[O-]	i	i	i	i	i	nt	nt	nt	nt
C[C@H]1[C@H](c2ccccc2)Oc2cccc(NCCc3ccccc3)c2S(=O)(=O)N1Cc1cccc(Cl)c1	40	nt	nt	nt	i	62	i	i	i
Cc1ccc(C)c(Nc2ccc3nonc3c2[N+](=O)[O-])c1	i	nt	nt	nt	i	nt	nt	nt	nt
Cc1ccc(S(=O)(=O)NCC(=O)OCC(=O)NCc2cccs2)cc1	i	i	i	i	i	nt	nt	nt	nt
CCN1C(=O)/C(=C/c2ccc(OCc3ccc(C(=O)O)cc3)c(Cl)c2)NC1=S	100.1	i	i	i	95.7	i	35.8	76.2	67.6
O=C(Nc1nc(-c2cccs2)cs1)c1ccc(S(=O)(=O)N2CCCC2)cc1	i	i	i	i	i	nt	nt	nt	nt
Cc1[nH]c2ccccc2c1CC(=O)Nc1ccc(Nc2cccnc2)c(-c2ccc(F)c(F)c2)c1	i	nt	nt	nt	i	nt	nt	nt	nt
